Activity calls are given as the source filed them. The calls are words filed in the database; no cut-off is given here.
How the values were obtained:
[1] = target: T1, Transient receptor potential cation channel subfamily A member 1 (Homo sapiens, UniProt O75762); test: Agonist activity at human TRPA1 expressed in HEK293 cells assessed as increase in calcium influx by Fluo-4-AM dye based fluorescence assay; format: cell-based
How it was run: (§1)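 Stably transfected hTRPA1- or hTRPM8-HEK293 cells on poly-D-lysine plates for 48 h, loaded with Fluo-4AM (2 µM, 45 min, dark, room temperature), in isotonic HEPES buffer pH 7.4. FlexStation 240 s run: 20 s baseline, compound added, calcimycin added at 180 s. ΔRFU expressed as % calcimycin, DMSO-subtracted. Screening N = 3. Dose-response curves fitted for logEC50 (N = 3 in duplicate or triplicate).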

[2] = target: Transient receptor potential cation channel subfamily A member 1 (Mus musculus, UniProt Q8BLA8); test: Agonist activity at mouse TRPA1 expressed in CHO cells assessed as increase in calcium influx by patch clamp electrophysiology method; format: cell-based
[3] = tested on: Transient receptor potential cation channel subfamily A member 1 (Homo sapiens), O75762 [F909A]; test: Agonist activity at human TRPA1 Phe909Ala mutant expressed in HEK293 cells assessed as Ca2+ influx […] fluorescence assay; format: cell-based
How it was run: (§2)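 HEK293 cells stably expressing hTRPA1 point mutants (C621A, F909A or F944A), single-cell cloned under G418 selection. Cells plated on poly-D-lysine for 48 h, loaded with Fluo-4AM 2 µM for 45 min at room temperature. FlexStation read (ex 485/em 538 nm): 20 s baseline, compound added, calcimycin added at 180 s. Response expressed as % calcimycin from ΔRFU, vehicle-subtracted, and compared with wild-type hTRPA1 cells.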

[4] = target: T1, Transient receptor potential cation channel subfamily A member 1; test: Agonist activity at human TRPA1 in WI38 cells assessed as increase in calcium influx by Fluo-4-AM dye based fluorescence assay; format: cell-based
[5] = tested on: Transient receptor potential cation channel subfamily A member 1 (Homo sapiens), O75762 [F909A]; test: Agonist activity at human TRPA1 Phe909Ala mutant expressed in HEK293 cells assessed as Ca2+ influx at 30 uM by fluorescence assay; format: cell-based; how it was run: as §2
[6] = target: T1, Transient receptor potential cation channel subfamily A member 1; test: Agonist activity at human TRPA1 expressed in HEK293 cells assessed as increase in calcium influx at 30 uM by Fluo-4-AM dye based fluorescence assay relative to calcimycin; format: cell-based; how it was run: as §1
[7] = target: T1, Transient receptor potential cation channel subfamily A member 1; test: Antagonist activity at human TRPA1 expressed in HEK293 cells assessed as increase in calcium influx at 100 uM incubated for 10 mins prior to CA addition by Fluo-4-AM dye based fluorescence assay relative to CA; format: cell-based; design: scale not given: the % may be the effect or the level left
How it was run: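 hTRPA1-HEK293 cells loaded with Fluo-4AM (2 µM). Compound pre-incubated 10 min, then cinnamaldehyde standard agonist added. FlexStation read, ex 485/em 538 nm. ΔRFU normalized to the CA response set at 100 % after DMSO vehicle subtraction. N = 3. logIC50 taken from dose-response fits.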

[8] = target: T2, Transient receptor potential cation channel subfamily M member 8 (Homo sapiens, UniProt Q7Z2W7); test: Agonist activity at human TRPM8 expressed in HEK293 cells assessed as increase in calcium influx at 30 uM by Fluo-4-AM dye based fluorescence assay relative to calcimycin; format: cell-based; how it was run: as §1
Target sequence in this assay (Q7Z2W7 whole entry, looked up): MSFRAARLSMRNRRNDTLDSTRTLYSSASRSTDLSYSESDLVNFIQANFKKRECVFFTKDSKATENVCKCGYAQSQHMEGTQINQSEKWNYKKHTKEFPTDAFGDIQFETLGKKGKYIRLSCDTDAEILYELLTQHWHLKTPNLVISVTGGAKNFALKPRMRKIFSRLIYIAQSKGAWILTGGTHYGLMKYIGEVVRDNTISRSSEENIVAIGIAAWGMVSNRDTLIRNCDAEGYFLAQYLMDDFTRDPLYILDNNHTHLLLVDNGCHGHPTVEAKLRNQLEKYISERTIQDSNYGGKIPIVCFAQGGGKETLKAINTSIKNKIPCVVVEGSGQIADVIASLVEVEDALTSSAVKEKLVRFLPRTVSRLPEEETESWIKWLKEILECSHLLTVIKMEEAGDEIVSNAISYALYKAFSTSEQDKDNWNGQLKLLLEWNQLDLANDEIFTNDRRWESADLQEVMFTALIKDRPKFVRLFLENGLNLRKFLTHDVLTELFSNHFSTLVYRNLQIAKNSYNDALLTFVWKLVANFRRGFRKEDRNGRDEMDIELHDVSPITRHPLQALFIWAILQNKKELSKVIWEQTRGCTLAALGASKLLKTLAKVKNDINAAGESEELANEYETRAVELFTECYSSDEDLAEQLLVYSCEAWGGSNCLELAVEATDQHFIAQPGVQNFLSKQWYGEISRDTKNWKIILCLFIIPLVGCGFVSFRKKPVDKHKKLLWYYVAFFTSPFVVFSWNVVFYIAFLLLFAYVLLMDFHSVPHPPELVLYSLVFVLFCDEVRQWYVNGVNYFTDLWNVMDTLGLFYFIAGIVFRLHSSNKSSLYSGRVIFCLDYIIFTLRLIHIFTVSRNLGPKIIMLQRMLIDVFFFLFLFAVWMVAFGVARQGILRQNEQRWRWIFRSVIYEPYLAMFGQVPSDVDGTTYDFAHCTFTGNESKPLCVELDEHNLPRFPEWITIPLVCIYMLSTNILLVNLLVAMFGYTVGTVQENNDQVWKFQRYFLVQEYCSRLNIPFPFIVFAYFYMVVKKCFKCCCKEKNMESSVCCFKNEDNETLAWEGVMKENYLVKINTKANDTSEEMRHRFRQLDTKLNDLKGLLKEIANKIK

[9] = target: T2, Transient receptor potential cation channel subfamily M member 8; test: Antagonist activity at human TRPM8 expressed in HEK293 cells assessed as increase in calcium influx at 100 uM incubated for 10 mins prior to WS5 challenge by Fluo-4-AM dye based fluorescence assay relative to WS5; format: cell-based; design: scale not given: the % may be the effect or the level left
How it was run: (§3)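 hTRPM8-HEK293 cells loaded with Fluo-4AM (2 µM, 45 min). Test compound pre-incubated 10 min before WS5 standard agonist. FlexStation fluorescence at 485/538 nm. ΔRFU given as % of WS5 response after DMSO vehicle subtraction. N = 3. IC50 from dose-response curves.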
Target sequence in this assay (Q7Z2W7 whole entry, looked up): as above

[10] = target: T2, Transient receptor potential cation channel subfamily M member 8; test: Antagonist activity at human TRPM8 expressed in HEK293 cells assessed as inhibition in WS5-induced increase in calcium influx incubated for 10 mins prior to WS5 challenge by Fluo-4-AM dye based fluorescence assay; format: cell-based; how it was run: as §3
Target sequence in this assay (Q7Z2W7 whole entry): as the sequence (Q7Z2W7 whole entry, looked up) above

Cavia porcellus [11] = species on record: Cavia porcellus; test: Agonist activity at TRPA1 in Dunkin-Hartley guinea pig vagus nerve assessed as activation of vagus nerve by measuring depolarization at 100 uM […]
How it was run: (§4)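 Isolated vagus nerves from male Dunkin-Hartley guinea pigs (300-400 g, eight animals). Compound DMSO stocks diluted 1000× in Krebs-Henseleit buffer. Viability checked with capsaicin (1 µM) at the start and acrolein (300 µM) at the end. Single non-cumulative concentrations applied for 2 min each, with KH wash to baseline between them. DMSO vehicle run alike. Depolarization recorded in mV.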

Cavia porcellus [12] = species on record: Cavia porcellus; test: Antagonist activity at TRPA1 in Dunkin-Hartley guinea pig vagus nerve assessed as inhibition of ACR-stimulated vagus nerve by measuring depolarization at 100 uM incubated for 10 mins followed by ACR stimulation for 140 secs […]
How it was run: (§5)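 Guinea pig vagus nerve (male Dunkin-Hartley) in Krebs-Henseleit buffer; compound from DMSO stock diluted 1000×. Two control acrolein (300 µM, 2 min) responses, each washed to baseline. Then 10 min compound pretreatment and re-stimulation with acrolein 300 µM for 2 min 20 s. After washout, a recovery acrolein response was taken. Depolarization recorded in mV.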

[13] = Dissociation constant, pKa of the compound at pH 7.4; format: physicochemical
[14] = target: T2, Transient receptor potential cation channel subfamily M member 8; test: Agonist activity at human TRPM8 expressed in HEK293 cells assessed as increase in calcium influx at 100 uM by Fluo-4-AM dye based fluorescence assay relative to calcimycin; format: cell-based; how it was run: as §1
Target sequence in this assay (Q7Z2W7 whole entry, looked up): as above

[15] = tested on: Transient receptor potential cation channel subfamily A member 1 (Homo sapiens), O75762 [F909A]; test: Agonist activity at human TRPA1 Phe909Ala mutant expressed in HEK293 cells assessed as Ca2+ influx at 10 uM by fluorescence assay; format: cell-based; how it was run: as §2
[16] = tested on: Transient receptor potential cation channel subfamily A member 1 (Homo sapiens), O75762 [F944A]; test: Agonist activity at human TRPA1 Phe944Ala mutant expressed in HEK293 cells assessed as Ca2+ influx at 10 uM by fluorescence assay; format: cell-based; how it was run: as §2
[17] = tested on: Transient receptor potential cation channel subfamily A member 1 (Homo sapiens), O75762 [F944A]; test: Agonist activity at human TRPA1 Phe944Ala mutant expressed in HEK293 cells assessed as Ca2+ influx at 30 uM by fluorescence assay; format: cell-based; how it was run: as §2
[18] = target: T1, Transient receptor potential cation channel subfamily A member 1; test: Antagonist activity at human TRPA1 expressed in HEK293 cells assessed as inhibition of CA-induced increase in calcium influx incubated for 10 mins prior to CA addition by Fluo-4-AM dye based fluorescence assayy; format: cell-based
[19] = target: T1, Transient receptor potential cation channel subfamily A member 1; test: Modulating activity at human TRPA1 expressed in HEK293 cells assessed as desensitization of CA-induced increase in Ca2+ influx at 10 uM measured within 10 mins by Fluo-4-AM dye based fluorescence assay; format: cell-based
How it was run: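 hTRPA1-HEK293 cells with Fluo-4AM. Real-time fluorescence recorded for 10 min after compound addition (10 µM), followed by challenge with cinnamaldehyde (30 µM) to assess desensitization of the agonist response.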

[20] = target: T1, Transient receptor potential cation channel subfamily A member 1; test: Reversible desensitizing activity at human TRPA1 expressed in HEK293 cells assessed as CA-induced increase in Ca2+ influx upto 10 uM pretreated with compound followed by drug wash-out and CA challenge by Fluo-4-AM dye based fluorescence assay; format: cell-based
How it was run: (§6)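 hTRPA1-HEK293 cells loaded with Fluo-4AM were pre-incubated with compound, then washed and resuspended in fresh assay buffer. The response to cinnamaldehyde (30 µM) was then measured by FlexStation calcium fluorescence.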

[21] = target: T1, Transient receptor potential cation channel subfamily A member 1; test: Irreversible desensitizing activity at human TRPA1 expressed in HEK293 cells assessed as CA-induced increase in Ca2+ influx at >30 uM pretreated with compound followed by drug wash-out and CA challenge by Fluo-4-AM dye based fluorescence assay; format: cell-based; how it was run: as §6
[22] = target: T1, Transient receptor potential cation channel subfamily A member 1; test: Reversible desensitizing activity at human TRPA1 expressed in HEK293 cells assessed as CA-induced increase in Ca2+ influx up to 30 uM pretreated with compound followed by drug wash-out and CA challenge by Fluo-4-AM dye based fluorescence assay; format: cell-based; how it was run: as §6
Cavia porcellus [23] = species on record: Cavia porcellus; test: Agonist activity at TRPA1 in Dunkin-Hartley guinea pig vagus nerve assessed as activation of vagus nerve by measuring depolarization at 300 uM […]; how it was run: as §4
Cavia porcellus [24] = species on record: Cavia porcellus; test: Antagonist activity at TRPA1 in Dunkin-Hartley guinea pig vagus nerve assessed as inhibition of ACR-stimulated vagus nerve by measuring depolarization at 300 uM incubated for 10 mins followed by ACR stimulation for 140 secs […]; how it was run: as §5
[25] = tested on: Transient receptor potential cation channel subfamily A member 1 (Homo sapiens), O75762 [F909A]; test: Antagonist activity at human TRPA1 Phe909Ala mutant expressed in HEK293 cells assessed as Ca2+ influx at 100 uM by fluorescence assay; format: cell-based
How it was run: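 hTRPA1 F909A or F944A mutant HEK293 stable clones, loaded with Fluo-4AM (2 µM, 45 min, room temperature). Compound pre-incubated 10 min before the standard agonist was added. FlexStation fluorescence (485/538 nm). ΔRFU normalized to the standard agonist response set at 100 %, after DMSO vehicle subtraction.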

Transient receptor potential cation channel subfamily A member 1 (Homo sapiens), O75762 [F909A], sequence (O75762 whole entry F909A): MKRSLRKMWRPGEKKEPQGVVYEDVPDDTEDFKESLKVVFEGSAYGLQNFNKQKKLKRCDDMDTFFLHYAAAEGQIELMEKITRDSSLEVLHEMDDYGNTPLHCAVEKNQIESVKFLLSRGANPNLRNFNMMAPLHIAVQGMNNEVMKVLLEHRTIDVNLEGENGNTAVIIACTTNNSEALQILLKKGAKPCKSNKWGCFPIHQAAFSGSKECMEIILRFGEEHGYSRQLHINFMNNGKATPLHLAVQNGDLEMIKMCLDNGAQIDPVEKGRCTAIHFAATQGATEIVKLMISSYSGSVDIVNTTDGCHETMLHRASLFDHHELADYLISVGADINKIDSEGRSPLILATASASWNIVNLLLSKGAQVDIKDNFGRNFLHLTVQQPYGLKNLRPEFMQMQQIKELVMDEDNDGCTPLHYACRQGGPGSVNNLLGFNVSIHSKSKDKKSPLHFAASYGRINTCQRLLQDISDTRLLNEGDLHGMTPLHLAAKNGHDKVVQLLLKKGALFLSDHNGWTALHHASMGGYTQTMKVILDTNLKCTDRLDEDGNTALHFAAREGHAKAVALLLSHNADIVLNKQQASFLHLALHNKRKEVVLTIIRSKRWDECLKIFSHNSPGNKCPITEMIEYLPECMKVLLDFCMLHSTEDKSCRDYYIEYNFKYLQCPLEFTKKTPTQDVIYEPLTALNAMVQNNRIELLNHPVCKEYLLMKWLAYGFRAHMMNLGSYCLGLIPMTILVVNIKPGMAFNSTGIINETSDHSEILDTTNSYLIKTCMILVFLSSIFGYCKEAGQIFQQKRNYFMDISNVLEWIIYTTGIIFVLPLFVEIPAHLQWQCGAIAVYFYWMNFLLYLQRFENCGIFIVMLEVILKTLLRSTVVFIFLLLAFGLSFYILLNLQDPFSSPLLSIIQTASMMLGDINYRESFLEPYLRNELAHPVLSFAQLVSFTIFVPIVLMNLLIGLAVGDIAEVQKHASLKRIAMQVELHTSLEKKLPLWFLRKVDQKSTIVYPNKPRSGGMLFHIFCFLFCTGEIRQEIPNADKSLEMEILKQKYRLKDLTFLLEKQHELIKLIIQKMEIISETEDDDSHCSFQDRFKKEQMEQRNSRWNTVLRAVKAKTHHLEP
Transient receptor potential cation channel subfamily A member 1 (Homo sapiens), O75762 [F944A], sequence (O75762 whole entry F944A): as the sequence (O75762 whole entry F909A) above, with A909F, F944A counted along it
T1 sequence (O75762 whole entry): as the sequence (O75762 whole entry F909A) above, with A909F counted along it
Transient receptor potential cation channel subfamily A member 1 (Mus musculus, UniProt Q8BLA8), sequence (Q8BLA8 whole entry): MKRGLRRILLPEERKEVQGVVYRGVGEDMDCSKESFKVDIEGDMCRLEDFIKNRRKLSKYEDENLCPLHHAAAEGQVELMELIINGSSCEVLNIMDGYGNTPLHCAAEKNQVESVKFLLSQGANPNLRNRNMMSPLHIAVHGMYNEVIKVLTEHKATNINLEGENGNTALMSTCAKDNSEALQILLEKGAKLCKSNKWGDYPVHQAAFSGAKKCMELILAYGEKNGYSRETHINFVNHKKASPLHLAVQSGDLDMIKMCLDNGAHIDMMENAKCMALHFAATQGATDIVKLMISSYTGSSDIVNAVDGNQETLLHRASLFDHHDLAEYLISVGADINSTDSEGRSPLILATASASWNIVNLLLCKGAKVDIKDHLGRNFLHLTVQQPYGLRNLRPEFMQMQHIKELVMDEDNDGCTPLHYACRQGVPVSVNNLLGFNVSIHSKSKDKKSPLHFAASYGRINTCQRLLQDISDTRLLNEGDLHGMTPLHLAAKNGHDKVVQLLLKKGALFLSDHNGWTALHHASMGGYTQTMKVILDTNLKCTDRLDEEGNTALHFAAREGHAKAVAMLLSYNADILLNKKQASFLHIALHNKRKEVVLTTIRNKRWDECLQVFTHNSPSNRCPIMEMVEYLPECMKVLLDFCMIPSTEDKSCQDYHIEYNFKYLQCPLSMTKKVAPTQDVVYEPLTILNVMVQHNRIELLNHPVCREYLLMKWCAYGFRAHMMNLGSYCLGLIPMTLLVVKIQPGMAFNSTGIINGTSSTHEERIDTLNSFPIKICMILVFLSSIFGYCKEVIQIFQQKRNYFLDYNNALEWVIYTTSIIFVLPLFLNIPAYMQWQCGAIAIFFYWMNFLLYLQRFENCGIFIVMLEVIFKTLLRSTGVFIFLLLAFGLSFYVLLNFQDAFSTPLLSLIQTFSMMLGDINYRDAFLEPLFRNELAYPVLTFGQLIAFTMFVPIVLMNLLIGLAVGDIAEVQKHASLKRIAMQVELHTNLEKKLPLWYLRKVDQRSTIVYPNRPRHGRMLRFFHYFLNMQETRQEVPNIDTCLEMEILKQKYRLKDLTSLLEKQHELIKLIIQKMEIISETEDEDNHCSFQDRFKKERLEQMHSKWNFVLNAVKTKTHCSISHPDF

CN1CCC[C@H]1c1cccnc1 [NICOTINE]
EC50 ([1]; read-out: EC50): 2 µM
EC50 [2]: 10 µM
Activity [3]: Active

Cc1cccc(Nc2ccccc2C(=O)O)c1C [MEFENAMIC ACID]
EC50 ([1]; read-out: EC50): 16 µM
EC50 [4]: 61 µM
Activity [5]: Active

O=C(/C=C/c1ccc(C(F)(F)F)cc1)Nc1ccccc1C(=O)O
Activity [6]: 51%
Activity [7]: 28%
EC50 ([1]; read-out: EC50): 27 µM
Activity [8]: inactive
Activity [9]: 17%
IC50 [10]: 34 µM
Activity (Cavia porcellus [11]): Active
inhibition (Cavia porcellus [12]): inactive
pKa [13]: 3.4
Activity [14]: inactive
Activity [5]: Active
Activity [15]: Active
Activity [16]: inactive
Activity [17]: Active

O=C(/C=C/c1ccc(Cl)cc1)Nc1ccccc1C(=O)O
Activity [6]: 62%
Activity [7]: 7%
EC50 ([1]; read-out: EC50): 10 µM
IC50 [18]: 4 µM
Activity [8]: inactive
Activity [9]: 40%
Activity (Cavia porcellus [11]): Active
pKa [13]: 3.4
Activity [14]: inactive
Activity [19]: Active
Activity [20]: Active
Activity [21]: Active

O=C(/C=C/c1ccc(F)cc1)Nc1ccccc1C(=O)O
Activity [6]: 37%
Activity [7]: 13%
EC50 ([1]; read-out: EC50): 30 µM
IC50 [18]: 26 µM
Activity [8]: inactive
Activity [9]: 61%
pKa [13]: 3.4
Activity [14]: inactive
Activity [19]: Active
Activity [22]: Active
Activity [21]: Active

O=C(O)c1ccccc1Nc1cccc(C(F)(F)F)c1 [FLUFENAMIC ACID]
EC50 ([1]; read-out: EC50): 7 to 57 µM
EC50 ([1]; read-out: pEC50 (converted)): 6.92 µM
EC50 [4]: 24 µM
Activity [15]: Active
Activity [16]: inactive

O=C(/C=C/c1ccc(O)cc1)Nc1ccccc1C(=O)O
Activity [6]: 1%
Activity [7]: 35%
IC50 [18]: 43 µM
Activity [8]: inactive
Activity [9]: 70%
Activity (Cavia porcellus [23]): Active
pKa [13]: 3.5
Activity [14]: inactive
inhibition (Cavia porcellus [24]): inactive
Activity [25]: inactive

From ChEMBL document CHEMBL4346663, “N-Cinnamoylanthranilates as human TRPA1 modulators: Structure-activity relationships and channel binding sites” (Eur J Med Chem, 2019)
